Laboratory results published in ChEMBL document CHEMBL1137702, “Identification of hydrolytically stable and selective P2Y(1) receptor agonists” (Eur J Med Chem, 2009).

Tests used:
P2Y purinoceptor 1 [1] = molecular target: T1, P2Y purinoceptor 1 (Meleagris gallopavo, UniProt P49652); assay: Antagonist activity at turkey P2Y1 receptor expressed in human 1321N1 cells assessed as inhibition of 2-MeS-ADP-induced increase in intracellular calcium concentration by dual-excitation spectrofluorimetric analysis; assay type: functional, cell-based
How it was run: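 Fura-2-loaded suspensions of stably transfected 1321N1 cells were assayed at 37 °C in HEPES-buffered saline pH 7.4 with 1 mM Ca2+ and Mg2+. […] [Ca2+]i was read by dual-excitation spectrofluorometry.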

[2] = Dissociation constant, pKa of the compound; assay type: physicochemical
[3] = Chemical stability assessed as hydrolysis half life at pH 1.4 by 31P NMR analysis; assay type: physicochemical; settings: buffer
P2Y purinoceptor 1 [4] = molecular target: P2Y purinoceptor 1 (Rattus norvegicus, UniProt P49651); assay: Agonist activity at rat pancreas P2Y1 receptor assessed as enhancement of insulin secretion; assay type: functional
[5] = Stability after 100 mins by HPLC-MS analysis in presence of calf intestine alkaline phosphatase; assay type: ADME; settings: cattle, isolated protein
[6] = Chemical stability at physiological pH at 37 deg C assessed as hydrolysis half life by 31P NMR analysis; assay type: physicochemical
alkaline phosphatase = assay: Stability assessed as drug remaining after 12 mins by HPLC-MS analysis in presence of calf intestine alkaline phosphatase; assay type: ADME; settings: cattle, read-out: Stability
Serum [7] = assay: (§1) Metabolic stability in human serum assessed as hydrolysis half life at 40 mM measured for 6 days by HPLC; assay type: ADME, cell-free; settings: 144 h, 40000 µM
P2Y purinoceptor 6 = P2Y purinoceptor 6 (Rattus norvegicus, UniProt Q63371); assay: Agonist activity at rat P2Y6 receptor expressed in human 1321N1 cells assessed as increase in intracellular calcium concentration by dual-excitation spectrofluorimetric analysis; assay type: functional, cell-based
How it was run: (§2)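 1321N1 astrocytoma cells stably expressing the receptor (turkey P2Y1, human P2Y2, human P2Y4, rat P2Y6) were grown with G-418 selection. Fura-2-loaded cell suspensions were exposed at 37 °C in 10 mM HEPES-buffered saline pH 7.4 with 1 mM CaCl2 and 1 mM MgCl2. Peak [Ca2+]i rise was measured over a range of concentrations to derive EC50.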

[8] = molecular target: P2Y purinoceptor 1 (Rattus norvegicus) (UniProt P49651); assay: Agonist activity at rat pancreas P2Y1 receptor assessed as enhancement of insulin secretion relative to basal level; assay type: functional
[9] = molecular target: T2, Ectonucleoside triphosphate diphosphohydrolase 1 (Bos taurus) (UniProt O18956); assay: Activity of bovine spleen NTPDase 1 assessed as drug hydrolysis at 100 uM after 7 mins by malachite green colorimetric assay relative to ATP; assay type: tissue-based; parameters: scale not given: the % may be the effect or the level left
T2 sequence (whole entry): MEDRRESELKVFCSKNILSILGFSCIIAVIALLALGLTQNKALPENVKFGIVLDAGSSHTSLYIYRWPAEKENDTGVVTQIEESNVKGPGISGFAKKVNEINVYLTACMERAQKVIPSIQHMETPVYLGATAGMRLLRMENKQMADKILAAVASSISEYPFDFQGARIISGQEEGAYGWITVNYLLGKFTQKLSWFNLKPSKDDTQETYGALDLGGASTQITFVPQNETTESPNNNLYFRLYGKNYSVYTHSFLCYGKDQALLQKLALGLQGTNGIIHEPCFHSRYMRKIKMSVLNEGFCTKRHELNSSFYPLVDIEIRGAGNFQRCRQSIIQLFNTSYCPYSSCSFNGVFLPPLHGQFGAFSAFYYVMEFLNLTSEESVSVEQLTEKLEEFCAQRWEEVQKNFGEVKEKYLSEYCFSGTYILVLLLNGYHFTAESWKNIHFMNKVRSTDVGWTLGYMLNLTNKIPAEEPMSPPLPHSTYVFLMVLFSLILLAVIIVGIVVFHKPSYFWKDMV

[10] = Stability at 77 ug/ml after 30 mins by HPLC in presence of calf intestine alkaline phosphatase; assay type: ADME; settings: cattle, isolated protein, 0.5 h
[11] = Chemical stability assessed as hydrolysis half life at 1.6 mg at pH 1.4 measured at 7 to 17 hrs interval for 5 days by HPLC-MS analysis; assay type: physicochemical
How it was run: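 1.6 mg in 0.2 M HCl/KCl buffer with pH brought to 1.4, held at 37 °C. Sampled at 7–17 h intervals for 5 days by HPLC-ESI-MS on C18 with TEAA/MeOH gradient. Peak area versus time was fit to pseudo-first-order decay for t1/2.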

P2Y purinoceptor 1 [12] = molecular target: T1, P2Y purinoceptor 1; assay: Agonist activity at turkey P2Y1 receptor expressed in human 1321N1 cells assessed as increase in intracellular calcium concentration by dual-excitation spectrofluorimetric analysis; assay type: functional, cell-based
[13] = as §1; assay type: ADME, cell-free
Serum [14] = assay: Metabolic stability in human serum assessed as hydrolysis half life at 0.25 mM measured for 18 hrs by HPLC; assay type: ADME, cell-free; settings: 250 µM
How it was run: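 Serum from healthy-donor whole blood (12 h at 4 °C, spun 1500 × g for 15 min, stored at −80 °C) was diluted 1:3 in RPMI-1640 and incubated with the nucleotide at 37 °C. Samples were acid-quenched (0.6 M HCl), spun, neutralised with 4 M KOH and freeze-dried. They were run on C18 HPLC with a KH2PO4 pH 4.5/acetonitrile gradient. t1/2 came from the change in peak integration over time.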

P2Y purinoceptor 2 = P2Y purinoceptor 2 (Homo sapiens, UniProt P41231); assay: Agonist activity at human P2Y2 receptor expressed in human 1321N1 cells assessed as increase in intracellular calcium concentration by dual-excitation spectrofluorimetric analysis; assay type: functional, cell-based; how it was run: as §2
P2Y purinoceptor 4 = P2Y purinoceptor 4 (Homo sapiens, UniProt P51582); assay: Agonist activity at human P2Y4 receptor expressed in human 1321N1 cells assessed as increase in intracellular calcium concentration by dual-excitation spectrofluorimetric analysis; assay type: functional, cell-based; how it was run: as §2
Sequence of P2Y purinoceptor 4 (P51582 whole entry): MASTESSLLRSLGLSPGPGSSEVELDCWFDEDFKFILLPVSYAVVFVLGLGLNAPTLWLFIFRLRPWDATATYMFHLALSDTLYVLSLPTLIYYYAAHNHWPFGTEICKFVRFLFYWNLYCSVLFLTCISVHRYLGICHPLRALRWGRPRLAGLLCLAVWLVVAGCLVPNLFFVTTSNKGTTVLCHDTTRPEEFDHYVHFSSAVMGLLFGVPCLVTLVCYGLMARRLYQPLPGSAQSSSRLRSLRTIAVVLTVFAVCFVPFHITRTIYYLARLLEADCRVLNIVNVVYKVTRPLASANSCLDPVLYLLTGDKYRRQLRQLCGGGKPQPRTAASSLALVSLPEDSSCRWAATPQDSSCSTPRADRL

T1 sequence (P49652 whole entry): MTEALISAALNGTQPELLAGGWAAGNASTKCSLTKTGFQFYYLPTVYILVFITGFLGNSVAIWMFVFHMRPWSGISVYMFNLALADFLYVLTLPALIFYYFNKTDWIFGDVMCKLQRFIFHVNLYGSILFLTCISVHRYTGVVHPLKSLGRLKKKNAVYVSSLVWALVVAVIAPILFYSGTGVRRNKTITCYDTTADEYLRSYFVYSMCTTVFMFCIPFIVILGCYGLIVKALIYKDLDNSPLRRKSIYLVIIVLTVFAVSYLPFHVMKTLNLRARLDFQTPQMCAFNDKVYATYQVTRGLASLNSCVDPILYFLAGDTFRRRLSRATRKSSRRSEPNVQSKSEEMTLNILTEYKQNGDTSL
Sequence of P2Y purinoceptor 6 (Q63371 whole entry): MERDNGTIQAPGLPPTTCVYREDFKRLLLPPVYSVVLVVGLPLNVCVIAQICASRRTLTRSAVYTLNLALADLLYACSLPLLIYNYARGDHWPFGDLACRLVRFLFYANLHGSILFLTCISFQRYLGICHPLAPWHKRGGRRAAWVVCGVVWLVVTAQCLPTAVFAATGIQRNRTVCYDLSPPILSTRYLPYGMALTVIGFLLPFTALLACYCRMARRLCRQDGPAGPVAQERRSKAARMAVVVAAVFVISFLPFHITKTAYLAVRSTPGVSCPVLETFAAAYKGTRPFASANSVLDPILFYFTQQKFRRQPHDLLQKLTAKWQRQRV
Sequence of P2Y purinoceptor 2 (P41231 whole entry): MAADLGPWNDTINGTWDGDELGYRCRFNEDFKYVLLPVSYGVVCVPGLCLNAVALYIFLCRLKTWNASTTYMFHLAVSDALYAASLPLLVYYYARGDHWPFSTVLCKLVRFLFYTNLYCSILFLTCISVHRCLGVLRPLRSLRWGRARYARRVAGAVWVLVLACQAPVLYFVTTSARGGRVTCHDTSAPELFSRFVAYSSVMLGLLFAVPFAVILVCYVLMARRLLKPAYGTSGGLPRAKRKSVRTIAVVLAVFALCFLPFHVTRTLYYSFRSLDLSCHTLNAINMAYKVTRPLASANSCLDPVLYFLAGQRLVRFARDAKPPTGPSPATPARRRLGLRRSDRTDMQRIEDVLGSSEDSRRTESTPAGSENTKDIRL
Sequence of P2Y purinoceptor 1 (Rattus norvegicus, UniProt P49651) (P49651 whole entry): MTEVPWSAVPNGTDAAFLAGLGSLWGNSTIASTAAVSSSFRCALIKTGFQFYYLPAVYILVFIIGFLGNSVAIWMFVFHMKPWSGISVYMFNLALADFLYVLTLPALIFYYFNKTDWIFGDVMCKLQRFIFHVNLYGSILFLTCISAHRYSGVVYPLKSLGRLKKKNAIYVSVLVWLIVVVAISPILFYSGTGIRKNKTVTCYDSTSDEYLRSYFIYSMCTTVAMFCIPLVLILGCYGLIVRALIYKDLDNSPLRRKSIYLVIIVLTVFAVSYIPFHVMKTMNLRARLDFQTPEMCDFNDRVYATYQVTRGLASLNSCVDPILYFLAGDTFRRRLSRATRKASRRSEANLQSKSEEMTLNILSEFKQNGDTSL
Sequence of P2Y purinoceptor 1 (Rattus norvegicus) (P49651 whole entry): as above

For `BP(=O)(OC[C@H]1O[C@@H](n2cnc3c(N)ncnc32)[C@H](O)[C@@H]1O)OP(=O)(O)CP(=O)(O)O` (some centres undefined), the EC50 (P2Y purinoceptor 1 [1]) was “Not Active”.

Work on `CSc1nc(N)c2ncn([C@@H]3O[C@H](COP(=O)(O)OP(=O)(O)O)[C@@H](O)[C@H]3O)c2n1` yielded a pKa [2] of 6.5.

For `BP(=O)(OC[C@H]1O[C@@H](n2cnc3c(N)nc(SC)nc32)[C@H](O)[C@@H]1O)OP(=O)(O)OP(=O)(O)O` (single isomer, unassigned; diastereomer A) [listing 1 of 2 here], the half-life [3] was 5.9 h, the EC50 (P2Y purinoceptor 1 [4]) was 28 nM and the Stability [5] was “Unstable”. It also gave a half-life [6] of 1400 h and a remaining at 0.2 h (alkaline phosphatase) of 40%.

In the case of `BP(=O)(OC[C@H]1O[C@@H](n2cnc3c(N)nc(SC)nc32)[C@H](O)[C@@H]1O)OP(=O)(O)CP(=O)(O)O` (single isomer, unassigned; diastereomer A), the Stability (Serum [7]) is reported as “Stable” and the EC50 (P2Y purinoceptor 6; 1321-n1) is reported as “Not Active”.

`BP(=O)(OC[C@H]1O[C@@H](n2cnc3c(N)nc(SC)nc32)[C@H](O)[C@@H]1O)OP(=O)(O)OP(=O)(O)O` (single isomer, unassigned; diastereomer A) [listing 2 of 2 here] gave a fold change (FC) [8] of 9 and an Activity [9] of 14%.

For `BP(=O)(OC[C@H]1O[C@@H](n2cnc3c(N)ncnc32)[C@H](O)[C@@H]1O)OP(=O)(O)CP(=O)(O)O` (single isomer, unassigned; diastereomer B), the Stability [10] was “Stable” and the half-life [11] was 19 h.

For `BP(=O)(OC[C@H]1O[C@@H](n2cnc3c(N)nc(SC)nc32)[C@H](O)[C@@H]1O)OP(=O)(O)CP(=O)(O)O` (single isomer, unassigned; diastereomer B), the EC50 (P2Y purinoceptor 1 [12]) was 17200 nM, the half-life at 40000 µM [13] was 71.9 h and the Stability [10] was “Stable”. For the same compound, the half-life [11] was 14.5 h.

`BP(=O)(OC[C@H]1O[C@@H](n2cnc3c(N)nc(SC)nc32)[C@H](O)[C@@H]1O)OP(=O)(O)OP(=O)(O)O` (single isomer, unassigned; diastereomer B) gave an Activity [9] of 59%.

Compound `Nc1ncnc2c1ncn2[C@@H]1O[C@H](COP(=O)(O)OP(=O)(O)O)[C@@H](O)[C@H]1O` [ADENOSINE DIPHOSPHATE] has an EC50 (P2Y purinoceptor 1 [12]) of 100 nM.

`Nc1ncnc2c1ncn2[C@@H]1O[C@H](COP(=O)(O)OP(=O)(O)OP(=O)(O)O)[C@@H](O)[C@H]1O` [ADENOSINE TRIPHOSPHATE] showed a t1/2 (Serum [7]) of 7.7 h and a t1/2 (Serum [14]) of 3.6 h.

`O=c1ccn([C@@H]2O[C@H](COP(=O)(O)OP(=O)(O)OP(=O)(O)O)[C@@H](O)[C@H]2O)c(=O)[nH]1` [URIDINE TRIPHOSPHATE] showed an EC50 (P2Y purinoceptor 2) of 640 nM and an EC50 (P2Y purinoceptor 4) of 480 nM.

`O=c1ccn([C@@H]2O[C@H](COP(=O)(O)OP(=O)(O)O)[C@@H](O)[C@H]2O)c(=O)[nH]1` [URIDINE_DIPHOSPHATE] showed an EC50 (P2Y purinoceptor 6; read-out: EC50) of 200 nM.
